# In ChEMBL document CHEMBL5058577, “EUbOPEN Chemogenomics Library 2 (Multiplex)” (2022):
# System: Fibroblast
# Assay: Multiplex assay against human fibroblast
# Assay type: toxicity, cell-based
# In short: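 Tubulin, mitochondrial-mass and membrane-permeability phenotypes are per cents of healthy-nucleus cells. Cells were gated by CellPathfinder machine learning into Hoechst high-intensity objects or normal cells, normal cells into healthy, pyknosed or fragmented nuclei, and pyknosed cells into mitotic or apoptotic. Before that, live cells stained at seeding with Hoechst33342, BioTracker Green Microtubule Cytoskeleton Dye, MitoTracker Red and Annexin V Alexa Fluor 680 were imaged on a CQ1 microscope at 37°C and 5% CO2 after compound addition.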
# [1] = 12 h, 1 µM, compound concentration 1 uM, replicate 1
# [2] = 12 h, 1 µM, compound concentration 1 uM, replicate 2
# [3] = 12 h, 10 µM, compound concentration 10 uM, replicate 1
# [4] = 12 h, 10 µM, compound concentration 10 uM, replicate 2
# [5] = 24 h, 1 µM, compound concentration 1 uM, replicate 1
# [6] = 24 h, 1 µM, compound concentration 1 uM, replicate 2
# [7] = 24 h, 10 µM, compound concentration 10 uM, replicate 1
# [8] = 24 h, 10 µM, compound concentration 10 uM, replicate 2
# [9] = 48 h, 1 µM, compound concentration 1 uM, replicate 1
# [10] = 48 h, 1 µM, compound concentration 1 uM, replicate 2
# [11] = 48 h, 10 µM, compound concentration 10 uM, replicate 1
# [12] = 48 h, 10 µM, compound concentration 10 uM, replicate 2
structure (smiles),measurement,setting,value
Cc1sc2c(c1C)C(c1ccc(Cl)cc1)=N[C@@H](CC(=O)NCCCCCCCCNC(=O)COc1cccc3c1C(=O)N(C1CCC(=O)NC1=O)C3=O)c1nnc(C)n1-2 (some centres not stated),Population Apoptotic (%),[1],57%
same,Population Fragmented Nuclei (%),[1],10%
same,Population Healthy Nuclei (%),[1],72%
same,Population Hoechst High Intensity Objects (%),[1],3%
same,Population Membrane Permeable-Phenotype (%),[1],1%
same,Population Mitochondria Different-Phenotype (%),[1],4%
same,Population Mitotic Cells (%),[1],42%
same,Population Normal (%),[1],96%
same,Population Pyknosed Nuclei (%),[1],16%
same,Population Tubulin-Different-Phenotype (%),[1],25%
same,Total Cell Count,[1],118
same,Population Apoptotic (%),[2],42%
same,Population Fragmented Nuclei (%),[2],34%
same,Population Healthy Nuclei (%),[2],34%
same,Population Hoechst High Intensity Objects (%),[2],6%
same,Population Membrane Permeable-Phenotype (%),[2],23%
same,Population Mitochondria Different-Phenotype (%),[2],23%
same,Population Mitotic Cells (%),[2],57%
same,Population Normal (%),[2],93%
same,Population Pyknosed Nuclei (%),[2],31%
same,Population Tubulin-Different-Phenotype (%),[2],66%
same,Total Cell Count,[2],94
same,Population Apoptotic (%),[3],54%
same,Population Fragmented Nuclei (%),[3],13%
same,Population Healthy Nuclei (%),[3],56%
same,Population Hoechst High Intensity Objects (%),[3],11%
same,Population Membrane Permeable-Phenotype (%),[3],1%
same,Population Mitochondria Different-Phenotype (%),[3],19%
same,Population Mitotic Cells (%),[3],45%
same,Population Normal (%),[3],88%
same,Population Pyknosed Nuclei (%),[3],30%
same,Population Tubulin-Different-Phenotype (%),[3],50%
same,Total Cell Count,[3],171
same,Population Apoptotic (%),[4],44%
same,Population Fragmented Nuclei (%),[4],27%
same,Population Healthy Nuclei (%),[4],27%
same,Population Hoechst High Intensity Objects (%),[4],17%
same,Population Membrane Permeable-Phenotype (%),[4],7%
same,Population Mitochondria Different-Phenotype (%),[4],26%
same,Population Mitotic Cells (%),[4],55%
same,Population Normal (%),[4],82%
same,Population Pyknosed Nuclei (%),[4],45%
same,Population Tubulin-Different-Phenotype (%),[4],69%
same,Total Cell Count,[4],115
same,Population Apoptotic (%),[5],56%
same,Population Fragmented Nuclei (%),[5],20%
same,Population Healthy Nuclei (%),[5],53%
same,Population Hoechst High Intensity Objects (%),[5],10%
same,Population Membrane Permeable-Phenotype (%),[5],3%
same,Population Mitochondria Different-Phenotype (%),[5],3%
same,Population Mitotic Cells (%),[5],44%
same,Population Normal (%),[5],89%
same,Population Pyknosed Nuclei (%),[5],26%
same,Population Tubulin-Different-Phenotype (%),[5],25%
same,Total Cell Count,[5],107
same,Population Apoptotic (%),[6],65%
same,Population Fragmented Nuclei (%),[6],41%
same,Population Healthy Nuclei (%),[6],32%
same,Population Hoechst High Intensity Objects (%),[6],3%
same,Population Membrane Permeable-Phenotype (%),[6],16%
same,Population Mitochondria Different-Phenotype (%),[6],20%
same,Population Mitotic Cells (%),[6],35%
same,Population Normal (%),[6],96%
same,Population Pyknosed Nuclei (%),[6],25%
same,Population Tubulin-Different-Phenotype (%),[6],72%
same,Total Cell Count,[6],80
same,Population Apoptotic (%),[7],67%
same,Population Fragmented Nuclei (%),[7],20%
same,Population Healthy Nuclei (%),[7],38%
same,Population Hoechst High Intensity Objects (%),[7],13%
same,Population Membrane Permeable-Phenotype (%),[7],3%
same,Population Mitochondria Different-Phenotype (%),[7],9%
same,Population Mitotic Cells (%),[7],32%
same,Population Normal (%),[7],86%
same,Population Pyknosed Nuclei (%),[7],41%
same,Population Tubulin-Different-Phenotype (%),[7],47%
same,Total Cell Count,[7],154
same,Population Apoptotic (%),[8],44%
same,Population Fragmented Nuclei (%),[8],25%
same,Population Healthy Nuclei (%),[8],32%
same,Population Hoechst High Intensity Objects (%),[8],12%
same,Population Membrane Permeable-Phenotype (%),[8],17%
same,Population Mitochondria Different-Phenotype (%),[8],20%
same,Population Mitotic Cells (%),[8],55%
same,Population Normal (%),[8],87%
same,Population Pyknosed Nuclei (%),[8],42%
same,Population Tubulin-Different-Phenotype (%),[8],68%
same,Total Cell Count,[8],103
same,Population Apoptotic (%),[9],88%
same,Population Fragmented Nuclei (%),[9],41%
same,Population Healthy Nuclei (%),[9],24%
same,Population Hoechst High Intensity Objects (%),[9],27%
same,Population Membrane Permeable-Phenotype (%),[9],0%
same,Population Mitochondria Different-Phenotype (%),[9],0%
same,Population Mitotic Cells (%),[9],12%
same,Population Normal (%),[9],72%
same,Population Pyknosed Nuclei (%),[9],33%
same,Population Tubulin-Different-Phenotype (%),[9],33%
same,Total Cell Count,[9],102
same,Population Apoptotic (%),[10],93%
same,Population Fragmented Nuclei (%),[10],42%
same,Population Healthy Nuclei (%),[10],37%
same,Population Hoechst High Intensity Objects (%),[10],8%
same,Population Membrane Permeable-Phenotype (%),[10],27%
same,Population Mitochondria Different-Phenotype (%),[10],20%
same,Population Mitotic Cells (%),[10],6%
same,Population Normal (%),[10],91%
same,Population Pyknosed Nuclei (%),[10],20%
same,Population Tubulin-Different-Phenotype (%),[10],82%
same,Total Cell Count,[10],85
same,Population Apoptotic (%),[11],86%
same,Population Fragmented Nuclei (%),[11],40%
same,Population Healthy Nuclei (%),[11],20%
same,Population Hoechst High Intensity Objects (%),[11],38%
same,Population Membrane Permeable-Phenotype (%),[11],5%
same,Population Mitochondria Different-Phenotype (%),[11],10%
same,Population Mitotic Cells (%),[11],13%
same,Population Normal (%),[11],61%
same,Population Pyknosed Nuclei (%),[11],38%
same,Population Tubulin-Different-Phenotype (%),[11],55%
same,Total Cell Count,[11],156
same,Population Apoptotic (%),[12],57%
same,Population Fragmented Nuclei (%),[12],38%
same,Population Healthy Nuclei (%),[12],38%
same,Population Hoechst High Intensity Objects (%),[12],15%
same,Population Membrane Permeable-Phenotype (%),[12],14%
same,Population Mitochondria Different-Phenotype (%),[12],14%
same,Population Mitotic Cells (%),[12],42%
same,Population Normal (%),[12],84%
same,Population Pyknosed Nuclei (%),[12],23%
same,Population Tubulin-Different-Phenotype (%),[12],80%
same,Total Cell Count,[12],108
